Data reported in ChEMBL document CHEMBL5104202, “Structure-Uptake Relationship Studies of Oxazolidinones in Gram-Negative ESKAPE Pathogens” (J Med Chem, 2022).
Values after ≈ are worked out from the molar mass of the structure shown.

Assays:
Klebsiella pneumoniae [1] = test: Antibacterial activity against multidrug resistant Klebsiella pneumoniae ATCC43816 assessed as inhibition of bacterial growth incubated for 24 hrs in M9-MOPS medium by twofold serial dilution method; type: functional
Klebsiella pneumoniae [2] = test: Antibacterial activity against multidrug resistant Klebsiella pneumoniae ATCC43816 assessed as inhibition of bacterial growth incubated for 24 hrs in MHI medium by twofold serial dilution method; type: functional
Klebsiella aerogenes [3] = test: Antibacterial activity against multidrug resistant Klebsiella aerogenes ATCC13048 assessed as inhibition of bacterial growth incubated for 24 hrs in M9-MOPS medium by twofold serial dilution method; type: functional
Klebsiella aerogenes [4] = test: Antibacterial activity against multidrug resistant Klebsiella […] assessed as inhibition of bacterial growth incubated for 24 hrs in MHI medium by twofold serial dilution method; type: functional
Klebsiella pneumoniae [5] = test: Antibacterial activity against multidrug resistant Klebsiella pneumoniae ATCC13883 assessed as inhibition of bacterial growth incubated for 24 hrs in M9-MOPS medium by twofold serial dilution method; type: functional
Klebsiella pneumoniae [6] = test: Antibacterial activity against multidrug resistant Klebsiella pneumoniae ATCC13883 assessed as inhibition of bacterial growth incubated for 24 hrs in MHI medium by twofold serial dilution method; type: functional
Pseudomonas aeruginosa [7] = test: Antibacterial activity against multidrug resistant Pseudomonas aeruginosa BAA 2109 assessed as inhibition of bacterial growth incubated for 24 hrs in […] medium by twofold serial dilution method; type: functional
Pseudomonas aeruginosa [8] = test: Antibacterial activity against multidrug resistant Pseudomonas aeruginosa BAA 2109 assessed as inhibition of bacterial growth incubated for 24 hrs in MHI medium by twofold serial dilution method; type: functional
Pseudomonas aeruginosa [9] = test: Antibacterial activity against multidrug resistant Pseudomonas aeruginosa BAA 2108 assessed as inhibition of bacterial growth incubated for 24 hrs in M9-MOPS medium by twofold serial dilution method; type: functional
Pseudomonas aeruginosa [10] = test: Antibacterial activity against multidrug resistant Pseudomonas aeruginosa BAA 2108 assessed as inhibition of bacterial growth incubated for 24 hrs in MHI medium by twofold serial dilution method; type: functional
Acinetobacter baumannii [11] = test: Antibacterial activity against multidrug resistant Acinetobacter baumannii Ab5075 assessed as inhibition of bacterial growth incubated for 24 hrs in M9-MOPS medium by twofold serial dilution method; type: functional
Acinetobacter baumannii [12] = test: Antibacterial activity against multidrug resistant Acinetobacter baumannii Ab5075 assessed as inhibition of bacterial growth incubated for 24 hrs in MHI medium by twofold serial dilution method; type: functional
Acinetobacter baumannii [13] = test: Antibacterial activity against multidrug resistant Acinetobacter baumannii AYE assessed as inhibition of bacterial growth incubated for 24 hrs in M9-MOPS medium by twofold serial dilution method; type: functional
Acinetobacter baumannii [14] = test: Antibacterial activity against multidrug resistant Acinetobacter baumannii AYE assessed as inhibition of bacterial growth incubated for 24 hrs in MHI medium by twofold serial dilution method; type: functional
Acinetobacter baumannii [15] = test: Antibacterial activity against efflux pump lacking Acinetobacter baumannii assessed as inhibition of bacterial growth; type: functional, organism-based
Acinetobacter baumannii [16] = test: Antibacterial activity against efflux pump lacking/recombinant OM pore producing Acinetobacter baumannii assessed as inhibition of bacterial growth; type: functional, organism-based
Acinetobacter baumannii [17] = test: Antibacterial activity against recombinant OM pore producing Acinetobacter baumannii assessed as inhibition of bacterial growth; type: functional, organism-based
Acinetobacter baumannii [18] = test: Antibacterial activity against wild type Acinetobacter baumannii assessed as inhibition of bacterial growth; type: functional, organism-based
Escherichia coli [19] = test: Antibacterial activity against wild type Escherichia coli assessed as inhibition of bacterial growth; type: functional, organism-based
Escherichia coli [20] = test: Antibacterial activity against recombinant OM pore producing Escherichia coli assessed as inhibition of bacterial growth; type: functional, organism-based
Escherichia coli [21] = test: Antibacterial activity against efflux pump lacking Escherichia coli assessed as inhibition of bacterial growth; type: functional, organism-based
Escherichia coli [22] = test: Antibacterial activity against efflux pump lacking/recombinant OM pore producing Escherichia coli assessed as inhibition of bacterial growth; type: functional, organism-based
Pseudomonas aeruginosa [23] = test: Antibacterial activity against wild type Pseudomonas aeruginosa assessed as inhibition of bacterial growth; type: functional, organism-based
Pseudomonas aeruginosa [24] = test: Antibacterial activity against recombinant OM pore producing Pseudomonas aeruginosa assessed as inhibition of bacterial growth; type: functional, organism-based
Pseudomonas aeruginosa [25] = test: Antibacterial activity against efflux pump lacking Pseudomonas aeruginosa assessed as inhibition of bacterial growth; type: functional, organism-based
Pseudomonas aeruginosa [26] = test: Antibacterial activity against efflux pump lacking/recombinant OM pore producing Pseudomonas aeruginosa assessed as inhibition of bacterial growth; type: functional, organism-based
Acinetobacter baumannii [27] = test: Antibacterial activity against efflux pump lacking/recombinant OM pore producing Acinetobacter baumannii incubated for 24 hrs by twofold serial dilution method; type: functional
Procedure, shortened: (§1)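 MICs by twofold serial dilution in 96-well plates from 10 mM DMSO stocks. Cultures grown in the indicated media; for E. coli, A. baumannii and P. aeruginosa, inducers were 0.1% arabinose, 1% arabinose and 0.1 mM IPTG respectively.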

Escherichia coli [28] = test: Antibacterial activity against efflux pump lacking/recombinant OM pore producing Escherichia coli incubated for 24 hrs by twofold serial dilution method; type: functional
Procedure, shortened: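 E. coli efflux-knockout/hyperporinated strain grown in M9 medium with 50 mM MOPS (pH 7.2) and 0.2% xylose. OM pore induced with 0.1% arabinose. Compounds come from 10 mM DMSO stocks and are twofold serially diluted in 96-well plates.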

Pseudomonas aeruginosa [29] = test: Antibacterial activity against efflux pump lacking/recombinant OM pore producing Pseudomonas aeruginosa incubated for 24 hrs by twofold serial dilution method; type: functional; procedure, shortened: as §1
Escherichia coli [30] = test: Antibacterial activity against Escherichia coli SQ110 DTC G2032A incubated for 24 hrs by twofold serial dilution method; type: functional
Procedure, shortened: (§2)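 E. coli SQDTC (TolC-deficient, single rRNA operon) carrying LZD-resistant 23S rRNA substitutions. Compounds come from 10 mM DMSO stocks and are twofold serially diluted in 96-well plates.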

Staphylococcus aureus = test: Antibacterial activity against Staphylococcus aureus ATCC 25923 incubated for 24 hrs by twofold serial dilution method; type: functional; procedure, shortened: as §1
Escherichia coli [31] = test: Antibacterial activity against Escherichia coli SQ110 DTC incubated for 24 hrs by twofold serial dilution method; type: functional; procedure, shortened: as §1
Escherichia coli [32] = test: Antibacterial activity against Escherichia coli SQ110 incubated for 24 hrs by twofold serial dilution method; type: functional; procedure, shortened: as §1
Escherichia coli [33] = test: Antibacterial activity against Escherichia coli SQ110 DTC C2610A incubated for 24 hrs by twofold serial dilution method; type: functional; procedure, shortened: as §2
Pseudomonas aeruginosa [34] = test: Selectivity ratio of IC50 for efflux pump lacking Pseudomonas aeruginosa to IC50 for efflux pump lacking/OM pore producing Pseudomonas aeruginosa; type: functional
Procedure, shortened: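 OM impact ratio (E/PE) is the M9-MOPS growth IC50 in the efflux-lacking strain divided by that in the efflux-lacking/pore-producing strain.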

Pseudomonas aeruginosa [35] = test: Selectivity ratio of IC50 for OM pore producing Pseudomonas aeruginosa to IC50 for efflux pump lacking/OM pore producing Pseudomonas aeruginosa; type: functional
Procedure, shortened: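 Efflux impact ratio (P/PE) is the M9-MOPS growth IC50 in the pore-producing strain divided by that in the efflux-lacking/pore-producing strain.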

Klebsiella pneumoniae [36] = test: Antibacterial activity against multidrug resistant Klebsiella pneumoniae ATCC43816 assessed as inhibition of bacterial growth incubated for 24 hrs in MHI medium by twofold serial dilution method; conditions: ATCC43816, 24 h

Compound `O=C1O[C@@H](CO)CN1c1ccc(-c2ccncc2)c(F)c1` has an MIC (Klebsiella pneumoniae [1]) of 200 µM (≈ 57.7 µg/mL), an MIC (Klebsiella pneumoniae [2]) greater than 200 µM and an MIC (Klebsiella aerogenes [3]) of 200 µM (≈ 57.7 µg/mL). It also gave an MIC (Klebsiella aerogenes [4]) of 200 µM (≈ 57.7 µg/mL), an MIC (Klebsiella pneumoniae [5]) of 100 µM (≈ 28.8 µg/mL) and an MIC (Klebsiella pneumoniae [6]) of 200 µM (≈ 57.7 µg/mL). It also gave an MIC (Pseudomonas aeruginosa [7]) greater than 200 µM, an MIC (Pseudomonas aeruginosa [8]) greater than 200 µM and an MIC (Pseudomonas aeruginosa [9]) of no less than 200 µM. It also gave an MIC (Pseudomonas aeruginosa [10]) of no less than 200 µM, an MIC (Acinetobacter baumannii [11]) of 100 µM (≈ 28.8 µg/mL) and an MIC (Acinetobacter baumannii [12]) greater than 200 µM. The MIC (Acinetobacter baumannii [13]) was 100 µM (≈ 28.8 µg/mL), the MIC (Acinetobacter baumannii [14]) was greater than 200 µM and the IC50 (Acinetobacter baumannii [15]) was 1.4 µM. The IC50 (Acinetobacter baumannii [16]) was 1.4 µM, the IC50 (Acinetobacter baumannii [17]) was 16.5 µM and the IC50 (Acinetobacter baumannii [18]) was 16.5 µM. For the same compound, the IC50 (Escherichia coli [19]) was 44.3 µM, the IC50 (Escherichia coli [20]) was 5.6 µM and the IC50 (Escherichia coli [21]) was 0.8 µM. For the same compound, the IC50 (Escherichia coli [22]) was 1.3 µM, the IC50 (Pseudomonas aeruginosa [23]) was 44.2 µM and the IC50 (Pseudomonas aeruginosa [24]) was 48.2 µM. It also gave an IC50 (Pseudomonas aeruginosa [25]) of 8.1 µM, an IC50 (Pseudomonas aeruginosa [26]) of 2.9 µM and an MIC (Acinetobacter baumannii [27]) of 6.25 µM. The MIC (Escherichia coli [28]) was 6.25 µM, the MIC (Pseudomonas aeruginosa [29]) was 3.12 µM and the MIC (Escherichia coli [30]) was 25 µM (≈ 7.21 µg/mL). It also gave an MIC (Staphylococcus aureus) of 1.56 µM (≈ 0.45 µg/mL), an MIC (Escherichia coli [31]) of 6.25 µM (≈ 1.8 µg/mL) and an MIC (Escherichia coli [32]) greater than 100 µM. For the same compound, the MIC (Escherichia coli [33]) was 6.25 µM (≈ 1.8 µg/mL).

`CC(=O)NC[C@H]1CN(c2ccc(N3CCOCC3)c(F)c2)C(=O)O1` [LINEZOLID] was tested, and the MIC (Klebsiella pneumoniae [1]) was greater than 200 µM, the MIC (Klebsiella pneumoniae [2]) was greater than 200 µM and the MIC (Klebsiella aerogenes [3]) was greater than 200 µM. The MIC (Klebsiella pneumoniae [5]) was no less than 200 µM, the MIC (Klebsiella pneumoniae [6]) was greater than 200 µM and the MIC (Pseudomonas aeruginosa [7]) was greater than 200 µM. The MIC (Pseudomonas aeruginosa [8]) was greater than 200 µM, the MIC (Pseudomonas aeruginosa [9]) was greater than 200 µM and the MIC (Pseudomonas aeruginosa [10]) was greater than 200 µM. The MIC (Acinetobacter baumannii [11]) was no less than 200 µM, the MIC (Acinetobacter baumannii [12]) was greater than 200 µM and the MIC (Acinetobacter baumannii [13]) was 200 µM (≈ 67.5 µg/mL). It also gave an MIC (Acinetobacter baumannii [14]) greater than 200 µM, an IC50 (Acinetobacter baumannii [15]) of 4.9 µM and an IC50 (Acinetobacter baumannii [16]) of 4 µM. The IC50 (Acinetobacter baumannii [17]) was 9.2 µM, the IC50 (Acinetobacter baumannii [18]) was 33.4 µM and the IC50 (Escherichia coli [19]) was greater than 100 µM. The IC50 (Escherichia coli [20]) was 18 µM, the IC50 (Escherichia coli [21]) was 8.7 µM and the IC50 (Escherichia coli [22]) was 9.3 µM. It also gave an IC50 (Pseudomonas aeruginosa [23]) greater than 100 µM, an IC50 (Pseudomonas aeruginosa [24]) of 19.8 µM and an IC50 (Pseudomonas aeruginosa [25]) of 24.7 µM. The IC50 (Pseudomonas aeruginosa [26]) was 1.7 µM, the MIC (Acinetobacter baumannii [27]) was 25 µM and the MIC (Escherichia coli [28]) was 25 µM. For the same compound, the MIC (Pseudomonas aeruginosa [29]) was 12.5 µM, the MIC (Escherichia coli [30]) was greater than 100 µM and the MIC (Staphylococcus aureus) was 6.25 µM (≈ 2.11 µg/mL). For the same compound, the MIC (Escherichia coli [31]) was 25 µM (≈ 8.43 µg/mL), the MIC (Escherichia coli [32]) was greater than 100 µM and the MIC (Escherichia coli [33]) was 50 µM (≈ 16.9 µg/mL). For the same compound, the Ratio IC50 (Pseudomonas aeruginosa [34]) was 15, the Ratio IC50 (Pseudomonas aeruginosa [35]) was 12 and the MIC (Klebsiella pneumoniae [36]) was greater than 200 µM.
